Rows were chosen to be rich in hits. Some 3% of all compounds tested hit in one or more screens of this group.
TAAR1 agonist – agonists of human TAAR1; Q96RJ0; CHO RD-HGA16 TAAR1, Fluo-8 calcium fluorescence; vehicle wells 0%, saturating PEA agonist 100%; activation, % at 3 µM; 0.99% of 360,000 active; AID 624467;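 active = activation above the mean activation of all test compounds in the run plus 3 SD, cut at about 38% in these data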
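System: CHO-derived RD-HGA16 cells with stable Gα16 and human TAAR1 / Times: 17-24 h plating, Fluo-8 75 min 37 °C, 30 min RT / Technique: calcium-sensitive Fluo-8 signal, excitation 470-495, emission 515-575 nm / Measure: % activation relative to PEA EC100 response / Benchmarks: DMSO and PEA EC100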
CHRM4 agonist – CHRM4 agonism in calcium assay; P08173; CHO-K1 hM4/Gqi5, Fluo-8 calcium fluorescence; vehicle 0%, full acetylcholine response 100%; activation, % at 3 µM; 0.14% of 360,000 active; AID 624127;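 active = activation above the run mean over all test wells plus 3 SD, cut at about 32% in these data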;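 note: peak over basal fluorescence ratio per well then scaled between controls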
Target sequence (P08173 whole entry, looked up): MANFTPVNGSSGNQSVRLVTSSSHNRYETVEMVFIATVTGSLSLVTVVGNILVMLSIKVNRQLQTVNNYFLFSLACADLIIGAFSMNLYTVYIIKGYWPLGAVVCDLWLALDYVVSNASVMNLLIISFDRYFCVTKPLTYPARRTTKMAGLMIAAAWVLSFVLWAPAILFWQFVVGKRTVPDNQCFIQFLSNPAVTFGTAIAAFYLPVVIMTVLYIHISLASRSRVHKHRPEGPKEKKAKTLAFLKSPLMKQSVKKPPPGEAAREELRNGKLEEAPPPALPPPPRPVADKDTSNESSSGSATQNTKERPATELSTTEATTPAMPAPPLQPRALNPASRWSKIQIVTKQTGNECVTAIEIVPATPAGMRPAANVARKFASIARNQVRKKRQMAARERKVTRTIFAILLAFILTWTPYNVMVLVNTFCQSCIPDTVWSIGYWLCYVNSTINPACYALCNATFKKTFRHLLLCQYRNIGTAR
M4 antag – blocks acetylcholine activation of human M4 receptor; inhibition, % at 3 µM; AID 624125; P08173; CHO-hM4 cells, ACh EC80, Fluo-8 calcium fluorescence; 0.73% of 360,000 active;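 active = inhibition above its plate's cutoff, the mean inhibition of sample wells plus 3 SD, cut at about 27% in these data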
TAAR1 antagonist – human TAAR1 antagonism; Q96RJ0; 1.5% of 360,000 active; CHO RD-HGA16 TAAR1, Fluo-8 calcium fluorescence, antagonist; AID 624466; inhibition, % at 3 µM;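 active = inhibition above a per-plate cutoff, the mean inhibition of test compounds on that plate plus 3 SD, cut at about 49% in these data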
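test system = CHO RD-HGA16 cells bearing hTAAR1 | replication = singlicate | controls = DMSO-only wells and EC80 β-PEA-stimulated wells | reagent = EC80 β-phenethylamine stimulus | read-out basis = percent inhibition of PEA-evoked calcium signal, max/basal emission ratio | schedule = seeding 17-24 h prior, 75-min 37 °C, 30-min RT dye loading | signal = kinetic Fluo-8 calcium fluorescence measurement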
M4 PAM – positive allosteric modulators of human muscarinic M4 receptor; CHO-K1 hM4/Gqi5, Fluo-8 calcium fluorescence, ACh EC20; 0% = ACh EC20, 100% = maximal ACh; 0.4% of 360,000 active; activation, % at 3 µM; P08173;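 active = activation above its plate's cutoff, the mean activation of sample wells plus 3 SD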
nonsel antag count – nonselective antagonism, TAAR1 counter-screen. shares compounds with TAAR1 antagonist. counterscreen cell line, calcium fluorescence, antagonist mode. inhibition, % at 3 µM. 77% of 2,400 active. AID 651780; in the data active = inhibition above about 22%;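 note: CHO-Ga16 host cells stimulated with ATP at an EC80 level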
TAAR1 antag conf – confirmation of human TAAR1 antagonists. AID 651785. inhibition, % at 3 µM. 40% of 2,400 active. shares compounds with TAAR1 antagonist. TAAR1-expressing cells, fluorescence antagonist read-out; in the data active = inhibition above about 49%;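 note: CHO-Ga16 host cells challenged with agonist PEA near its EC80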
Ga16 ag counter – counter-screen for TAAR1 antagonists: nonselective Ga16 agonists | shares compounds with TAAR1 antagonist | Ga16-expressing cells, calcium fluorescence, agonist counterscreen | activation, % at 3 µM | 18% of 2,400 active; in the data active = activation above about 12%
TAAR1 ag count – TAAR1 agonism, antagonist counter-screen; shares compounds with TAAR1 antagonist; AID 651955; hTAAR1 cell line, fluorescence activation, agonist mode; 2% of 2,400 active; activation, % at 3 µM; in the data active = activation above about 37%;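 note: CHO cells stably expressing TAAR1 with calcium dye readout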
A number is an active result; . = inactive; / = no result given.

SMILES	TAAR1 agonist	CHRM4 agonist	M4 antag	TAAR1 antagonist	M4 PAM	nonsel antag count	TAAR1 antag conf	Ga16 ag counter	TAAR1 ag count
CC(C)C[C@H](NC(=O)c1nc[nH]c1C(=O)NCC(=O)OCc1ccccc1)C(=O)OCc1ccccc1	.	.	.	67	.	.	53	.	.
O=C(COc1ccc(-c2ccccc2)cc1)N/N=C/c1ccccc1Br	.	.	.	.	.	/	/	/	/
O=C(COC(=O)c1cc[n+]([O-])cc1)Nc1ccccc1Sc1ccccc1	.	.	.	104.7	.	.	.	.	.
Brc1ccc2nc(-c3ccc(CN4CCC(c5nc6ccccc6[nH]5)CC4)cc3)c(-c3ccccc3)nc2c1	.	/	/	85.8	/	56.4	67.9	19.9	37.5
O=C(Nc1ccc(S(=O)(=O)NCc2ccco2)cc1)c1ccc2ccccc2n1	.	.	.	69.7	.	38.2	57.6	.	.
Cc1ccc(CNC(=O)[C@]2(C)CCC[C@@]3(C)C4CC[C@@]5(C)C[C@]4(CCC32)CC5=O)cc1 (stereo partly specified)	.	.	.	.	.	/	/	/	/
CCOc1ccc(NC(=O)c2ccc(NC(=O)c3ccc(CN4CCOCC4)cc3)cc2)cc1	.	.	.	60.6	.	29.3	.	.	.
CCCCCn1cc(CCC(=O)Nc2ccc(N(C)c3ccccn3)cc2)c2ccccc21	.	/	/	.	/	/	/	/	/
CCCCCCC12C(=Cc3cc4c(cc31)OCCO4)c1cc(OC)c(OC)cc1C(CC(=O)NCc1ccccc1)N2C(=O)OC (stereo unspecified)	.	/	/	.	/	/	/	/	/
CC(C)(C)n1nnnc1C(c1ccccc1)N1CCN(c2ccc(C(F)(F)F)cn2)CC1 (stereo unspecified)	.	.	.	.	.	/	/	/	/
Nc1nc2ccccc2cc1C(=O)NCCCCc1ccccc1	/	.	.	/	.	/	/	/	/
O=C(Nc1cccc(-c2csc(Nc3ccccc3)n2)c1)c1ccccc1	.	.	.	65	.	28	.	.	.
Cc1c(C(=O)Nc2cccc([N+](=O)[O-])c2)csc1-c1ccccc1	.	.	.	81.4	.	37.2	53.8	.	.
COc1cc(-c2nc3ccccn3c2NCC2CCCO2)ccc1O (stereo unspecified)	.	.	.	59	.	30	.	.	.
CN(C(=O)c1sc2nc(N3CCOCC3)c3c(c2c1N)CCCC3)c1ccccc1	.	.	.	59	.	.	.	.	.
CCOC(=O)C(Cc1ccc(NC(C)=O)cc1)N1C(=O)c2ccccc2C1=O (stereo unspecified)	.	.	.	57.8	.	23.9	.	.	.
O=c1[nH]c(CN2CCc3ccccc3C2)nc2ccccc12	.	.	.	.	.	/	/	/	/
CCCCOCC1CN(CCCC)S(=O)(=O)c2c(Oc3ccc(C(C)C)cc3)cccc2O1 (stereo unspecified)	.	/	/	.	/	/	/	/	/
CC(C)(CN1CCCN(CC(C)(C)C(=O)O)C1=O)C(=O)O	.	.	.	.	.	/	/	/	/
CCO[C@@H]1OC(C(=O)N2CCN(Cc3ccccc3)CC2)=C[C@H](c2csc3ccccc23)[C@H]1CCCO	.	.	.	52.0	.	22.6	.	.	.
O=C(CNc1cccc(Br)c1)Nc1ccc(S(=O)(=O)N2CCCCC2)cc1	.	.	.	.	.	/	/	/	/
O=C(Cc1ccc(Br)cc1)Nc1ccccc1Sc1ccccc1	.	.	.	58.0	.	.	.	.	.
CCCCOc1ccc(C(=O)N2CCCC2C(=O)O)cc1 (stereo unspecified)	.	.	.	.	.	/	/	/	/
Cc1nc(-c2ccc(F)cc2)c(CC(=O)N2CCN(S(=O)(=O)c3cccc(Cl)c3)CC2)s1	.	.	.	51	.	25	.	.	.
COc1ccc(CCN2CC3=C(C2=O)C(c2ccccc2)NC(=O)N3C)cc1OC (stereo unspecified)	.	.	.	.	.	/	/	/	/
CCC1Sc2ccccc2N(CC(=O)NC2CC2)C1=O (stereo unspecified)	.	.	.	.	.	/	/	/	/
O=C(COc1ccc(-c2ccccc2)cc1)N/N=C/c1cc(O)ccc1Br	.	.	.	53	.	22	.	.	.

From PubChem BioAssay
